The source of these data is PMC10413464 (ACS Omega, 2023).

In one experiment the test system is Ecoil-EGF. Kind of experiment: SPR capture of Ecoil-EGF on Kcoil surfaces. The format is binding. The conditions noted are these: 10 μL/min. An outline of the steps:
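Biacore T100 SPR on CM5 dextran chips, HBS-EP running buffer, 25 °C, 10 Hz collection. A test injection gave the Ecoil-EGF capture rate (RU/s), used to capture about 10 RU. Ecoil-EGF was at 0.05 µg/mL on thiol-coupled Kcoil and 0.1 µg/mL on amine-coupled monomeric or dimeric Kcoil. Surfaces were regenerated with two 15 s pulses of 6 M guanidium-HCl.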

For experiment [1], the system named is Ecoil-tagged FcγRIIIa (V158). In words: SPR capture of Ecoil-tagged FcγRIIIa on Kcoil surfaces. The format is binding. The conditions noted are these: for FcγRIIIa capture rate: Ecoil-tagged FcγRIIIa 0.25 μg/mL, 10 μL/min, from 25 s test injection. An outline of the steps:
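FcγRIIIa V158 was Ecoil-tagged, expressed transiently in CHO-3E7 and purified by metal affinity. Biacore T100 SPR used CM5 chips in HBS-EP at 25 °C. Kcoil surfaces were amine-coupled Cys-free, thiol-coupled Cys- or amine-coupled dimeric Cys-Kcoil. A short 25 s injection gave the capture rate, assumed constant, to set the injection time for a 20 RU capture. The test was repeated before each batch.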

The test system of the next experiment is Ecoil peptide. Kind of experiment: SPR Ecoil peptide interaction with grafted Kcoil peptide. The format is binding. To be noted: comparison of the three grafting strategies.
The next experiment deals with EGFR phosphorylation. To be noted: read-out: EC50 for EGFR phosphorylation in solution; cited from earlier work.
A short description of experiment [2]: Ecoil-EGF/hEGF capture on glass slides by ELISA. Type of experiment: binding. To be noted: 5 nM hEGF stock, mean ± SD, n = 3. On the technique in general: ELISA stands for enzyme-linked immunosorbent assay.
The target in experiment [3] is cysteine-free azidohomoalanine-terminated Kcoil, AhaGG-(KVSALKE)5. Kind of experiment: SPR. A general note: In SPR one partner is held on a chip, and binding of the other changes the refractive index at the surface.
For experiment [4], the target named is dimeric Kcoil–Kcoil peptide (oxidized Cys-Kcoil, linked by a disulfide bond). Kind of experiment: SPR.

In the experiment on Ecoil-EGF (Ecoil-EGF 0.1 μg/mL), AhaGG-(KVSALKE)5 [Cys-free Kcoil] gave an Ecoil-EGF capture rate of 0.32 RU/s. The same molecule had a FcγRIIIa capture rate in experiment [1] of 0.06 RU/s. Besides, in experiment [1] (SPR, 20 RU target), the “Ecoil-tagged FcγRIIIa capture (in words)” value is reported as “furthest from the 20 RU target”.
On to CGG-(KVSALKE)5 [Cys-Kcoil], for which, in the experiment on Ecoil-EGF (Ecoil-EGF 0.05 μg/mL), the Ecoil-EGF capture rate was found to be 1.32 RU/s. Also, the “bioavailability (in words)” value in the experiment with Ecoil peptide is recorded as “highest percentage of bioavailability”. The FcγRIIIa capture rate in experiment [1] amounted to 0.57 RU/s.
Consider “hEGF: Recombinant human EGF (hEGF, #236-EG)”, for which the EC50 in the experiment on EGFR phosphorylation was 4 nM. Further, the “density on amine surface after 2 h (non-specific adsorption)” value in experiment [2] (amine surface) is 0.50 ± 0.01 pmol/cm^2. In experiment [2] (thiol surface), the “density on thiol surface after 2 h (non-specific adsorption)” value is listed as 0.50 ± 0.01 pmol/cm^2.

B1: Ecoil peptide [(EVSALEK)5] (peptide)
peptide: Ac-EVSALEKEVSALEKEVSALEKEVSALEKEVSALEK-NH2
Consider B1, for which the koff in experiment [3] was determined as 0.000308 s⁻¹; in experiment [4], 0.000468 s⁻¹.

What is called EC50 is the concentration at which the effect is half-maximal. What is called koff is the rate constant with which the complex falls apart. A low value points to slow dissociation.
